EP2 modulator = EP2 receptor modulators, cAMP readout, primary screen, cell-based, HTRF cAMP, PGE2 stimulation; AID 940, 2007; induction, % at 25 µM; actives 0.83% (n = 260,000); EP2-expressing cells, cAMP HTRF FRET, PGE2 co-stimulation;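 active means compounds whose cAMP rise, as percent of the full-agonist control response, exceeds 60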;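 further: rat C6 glioma line stably carrying human EP2 under a CMV promoter; the protocol text gives 20 µM as final concentration; 100% = response of wells given 1 µM PGE2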
PGE2 EP2 inh = human EP2 receptor antagonists, primary screen, TR-FRET cAMP, C6 glioma cells. inhibition, % at 25 µM. AID 1422, 2008. actives 0.52% (n = 260,000). C6 glioma cells expressing human EP2; cells stimulated with saturating PGE2. Prostaglandin E2 receptor EP2 subtype (Homo sapiens), P43116;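 active means percent inhibition above 40 after rounding to a whole number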;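 further: rat C6 glioma host cells with rolipram phosphodiesterase inhibitor present; the protocol text gives 20 µM as final concentration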
hK5 inh = human KLK5 protease inhibitors, primary screen, biochemical, 1536-well | recombinant hK5, fluorogenic AMC substrate cleavage | inhibition, % at 5 µM | Kallikrein-5 (Homo sapiens), Q9Y337 | actives 0.59% (n = 210,000) | AID 873, 2007;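 active means inhibition of 40% or more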;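 further: 0% = enzyme controls without compound and 100% = no-enzyme blanks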
FXIIa inh 1536 = human FXIIa protease inhibitors, primary screen, biochemical, 1536-well | AID 800, 2007 | purified FXIIa, Boc-QGR-AMC fluorogenic substrate, 2 h | Coagulation factor XII (Homo sapiens), P00748 | actives 0.3% (n = 220,000) | inhibition, % at 5 µM; in the data active means inhibition above about 40%;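 further: 0% = enzyme with no compound and 100% = blank without enzyme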
FXIa inh = human FXIa protease inhibitors, primary screen, biochemical, 1536-well; purified FXIa, Boc-Glu-Ala-Arg-AMC fluorogenic substrate; inhibition, % at 5 µM; actives 0.14% (n = 220,000); AID 798, 2007;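 active means inhibition of at least 40%; inactive means inhibition below 40%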;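 further: fluorescence of freed AMC excited at 355 nm; 0% = enzyme without compound and 100% = no enzyme blank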
thrombin 1536 = human alpha-thrombin inhibitors, primary screen, counter-screen for coagulation protease inhibitor project, biochemical, 1536-well, fluorogenic AMC substrate; Boc-VPR-AMC fluorogenic substrate cleavage; inhibition, % at 5 µM; actives 0.26% (n = 220,000); AID 1046, 2008;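 active means inhibition at or above 40%; inactive means inhibition below 40%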;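 further: 0% = enzyme with no compound and 100% = wells without enzyme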
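System: Human alpha-thrombin protein | Medium: pH 7.5 Tris (50 mM) with NaCl 150 mM, Tween 20 0.05% | Times: Enzyme reaction carried out at room temperature | Detection: AMC fluorescence, 355/460 nm | Evaluation: Percent inhibition scaled between no-compound controls and no-enzyme blanks | Benchmarks: Enzyme without compound as high, wells lacking enzyme as low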
* marks the source's active call; other numbers are inactive results; / = not tested or not shown. Most compounds without a hit are left out; they make up all but 2.1% or so of the library.

SMILES | EP2 modulator | PGE2 EP2 inh | hK5 inh | FXIIa inh 1536 | FXIa inh | thrombin 1536
CCc1ccc2c(c1)cc(C)c1nnc(SCC(=O)N3CCCC3)n12 | 4 | 8 | / | / | / | /
CCn1cc(S(=O)(=O)CC(=O)Nc2ccc(OC)cc2)c2ccccc21 | 5 | 9 | 41* | 31 | 18 | 30
COC(=O)CSC1=NS(=O)(=O)c2ccccc21 | -16 | 114* | -21 | 6 | 0 | -10
CO/N=C/C(=N\Nc1ccc(C)cc1)C(=O)c1ccc(OC)cc1 | 49 | 16 | 3 | 16 | 4 | -1
COc1ccc(CC(=O)NNC(=O)COc2ccc3ccccc3c2)cc1 | -77 | 103* | 1 | 10 | 4 | -2
Cc1ccc(-c2c[n+](CC(=O)Nc3nc(-c4ccccc4)cs3)c3n2CCC3)cc1 | -37 | 5 | 2 | 5 | 2 | 4
CCc1ccc(S(=O)(=O)/N=C2/C=C(Sc3ncn[nH]3)C(=O)c3ccccc32)cc1 | -96 | 61* | -101 | 14 | 2 | -1
COc1ccc(C)cc1NC(=O)C(Sc1nnc(Nc2cc(C)ccc2OC)s1)c1ccccc1 (stereo unspecified) | 18 | 7 | -8 | 3 | -6 | -1
CC1CCN(c2nc3c(c(=O)n(C)c(=O)n3C)n2CCSc2nc3ccccc3s2)CC1 | 61* | 9 | -6 | 7 | -7 | -11
COc1cc(S(=O)(=O)N2CCOCC2)ccc1NC(=O)COC(=O)COc1ccccc1 | 24 | 4 | -2 | 5 | -1 | 50*
CC(=O)Nc1cc(C(F)(F)F)ccc1Oc1cccc(Br)c1 | -12 | 15 | -13 | 10 | 0 | -3
Cc1ccc(N2C(=O)c3cccc4cccc(c34)C2=O)cc1 | 29 | 11 | 0 | 7 | -3 | -8
CC(C)NC(=O)CSc1nc(CCC2CCCC2)nc2ccccc12 | 49 | 20 | / | / | / | /
Cc1ccsc1C(=O)NNC(=O)C1CC=CCC1C(=O)O (stereo unspecified) | 12 | 3 | 55* | 12 | 11 | 23
COc1ccc(Cn2c(-c3ccccc3)nc3c(c(=O)c4ccccc4n3C)c2=O)cc1 | 24 | 35 | -6 | 10 | 4 | -3
CC(C)[C@H]1CN(Cc2ccco2)CCN1Cc1nnnn1Cc1cccs1 | -29 | / | / | / | / | /
O=C1c2ccccc2C(=O)C1c1nc2c(ccc3sccc32)s1 | -35 | 6 | / | / | / | /
N#CCSc1nc2ccccc2c(=O)n1CCC(=O)NC1CCCCC1 | 13 | 7 | -22 | 20 | 6 | 4
CCOC(=O)c1c(NC(=O)C2C3C=CC(C3)C2C(=O)O)sc2c1CCC(C)C2 (stereo unspecified) | 24 | 18 | -6 | 4 | -1 | -2
CCC(C)(C)n1nnnc1C(C(C)C)N(Cc1cccs1)Cc1cc2ccc(C)c(C)c2[nH]c1=O (stereo unspecified) | 46 | 8 | / | / | / | /
CN(c1ncc(C(F)(F)F)cc1Cl)N1C(=O)c2cccc([N+](=O)[O-])c2C1=O | -24 | 5 | 47* | 28 | 22 | 30
O=C(NCCN1C(=O)C2C3C=CC(C3)C2C1=O)Nc1ccccc1 (stereo unspecified) | 23 | 6 | 39 | 107* | 5 | 18
Cc1ccccc1C1C(C#N)=C(N)NC(S)=C1C#N (stereo unspecified) | 71* | 14 | / | / | / | /
C[C@H](CCC(=O)O)[C@H]1CC[C@H]2[C@@H]3[C@@H](O)C[C@H]4C[C@@H](O)CC[C@]4(C)[C@H]3C[C@@H](O)[C@]12C | 32 | 45* | / | / | / | /
CC(=O)Nc1ccc(Sc2ncnc3scc(-c4ccccc4)c23)cc1 | 26 | 4 | -7 | -9 | -5 | -6
CC(CC(=O)O)CC(=O)Nc1cc(C(F)(F)F)cc(C(F)(F)F)c1 (stereo unspecified) | 21 | 8 | 50* | 25 | 23 | 4
CCn1c(C(=O)Nc2ccsc2C(=O)OC)cc2sc(Cl)cc21 | 28 | 12 | 46* | -5 | -1 | 5
CCn1c(NCc2ccc3c(c2)OCO3)nc2ccccc21 | 3 | 4 | 53* | 11 | 3 | 21
COc1ccc(NS(=O)(=O)c2ccc(NC(=S)NC(=O)C(C)C)cc2)cc1 | -79 | 20 | -3 | -7 | -8 | -7

High-throughput results (PubChem BioAssay)
